Columns and labels:
B-RAF(V600E) = B-RAF(V600E) (Homo sapiens, UniProt P15056, V600E); experiment: B-RAF; assay type: biochemical; conditions: for IC50: B-RAF (V600E) IC50, n = 3; for selectivity for B-RAFV600E kinase over B-RAF wild-type kinase: ratio of kinase IC50 values
Sk-mel-23 melanoma cells = experiment: MTT cytotoxicity assay, B-RAF wild type melanoma cells; assay type: cell-based; conditions: Homo sapiens, SK-MEL-23, 48 h, read-out: Sk-mel-23 IC50
In short: (§1)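 WM266.4 (B-RAFV600E) and Sk-mel-23 (B-RAF wild type) melanoma cells were grown in DMEM with FBS, penicillin and streptomycin at 37 °C under CO₂. […] MTT reagent was added and cells re-incubated; absorbance was read at 590 nm. IC50 was taken from concentration–inhibition curves (n = 3).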

WM266.4 melanoma cells = experiment: MTT cytotoxicity assay, B-RAFV600E-mutated melanoma cells; assay type: cell-based; conditions: for potency against WM266.4 melanoma cells relative to dabrafenib: WM266.4 cells
In short: as §1

B-RAF (wild-type) = B-RAF (wild-type) (Homo sapiens, UniProt P15056); experiment: B-RAF; assay type: biochemical
B-RAF (wild-type), sequence (P15056 whole entry): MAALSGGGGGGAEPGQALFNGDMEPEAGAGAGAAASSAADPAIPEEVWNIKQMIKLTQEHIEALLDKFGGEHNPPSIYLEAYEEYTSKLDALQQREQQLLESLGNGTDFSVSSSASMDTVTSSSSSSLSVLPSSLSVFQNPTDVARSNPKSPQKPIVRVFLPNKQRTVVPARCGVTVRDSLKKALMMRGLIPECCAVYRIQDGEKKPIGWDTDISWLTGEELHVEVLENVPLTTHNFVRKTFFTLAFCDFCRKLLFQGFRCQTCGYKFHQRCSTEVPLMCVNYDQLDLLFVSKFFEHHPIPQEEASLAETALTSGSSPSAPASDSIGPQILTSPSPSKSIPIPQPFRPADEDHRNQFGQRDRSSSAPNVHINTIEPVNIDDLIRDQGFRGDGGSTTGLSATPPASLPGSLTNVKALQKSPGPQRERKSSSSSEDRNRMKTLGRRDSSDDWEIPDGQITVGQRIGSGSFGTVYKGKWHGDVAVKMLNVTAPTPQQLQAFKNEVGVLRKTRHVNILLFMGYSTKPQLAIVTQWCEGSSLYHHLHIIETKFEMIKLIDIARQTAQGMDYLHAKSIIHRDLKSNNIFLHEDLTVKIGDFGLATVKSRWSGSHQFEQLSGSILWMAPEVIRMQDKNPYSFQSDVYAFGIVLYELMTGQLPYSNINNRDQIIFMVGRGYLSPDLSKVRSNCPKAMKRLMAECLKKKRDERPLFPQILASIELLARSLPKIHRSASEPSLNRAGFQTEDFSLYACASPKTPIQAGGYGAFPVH

[1] = tested on: phosphorylation of downstream ERK1/2 (pT202/Y204) in WM266.4 cells; experiment: Cell-based B-RAFV600E kinase assay; conditions: for pERK 1/2: WM266.4 cell line, mean ± standard error of two experiments
In short: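 Phospho-ERK1/2 (pT202/Y204) and total ERK1/2 were measured by a single-step sandwich ELISA (affinity-tagged capture antibody, reporter-conjugated detector antibody). pERK was reported in ng/mL as duplicate determinations. % inhibition was calculated against untreated control cells, as mean ± S.E. of two experiments.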

B-RAF(V600E), sequence (P15056 whole entry V600E): as the sequence (P15056 whole entry) above, with V600E counted along it

IC50 (B-RAF(V600E))	selectivity for B-RAFV600E kinase over B-RAF wild-type kinase (B-RAF(V600E))	IC50 (B-RAF (wild-type))	SMILES	IC50 (Sk-mel-23 melanoma cells)	potency against WM266.4 melanoma cells relative to dabrafenib (WM266.4 melanoma cells)	also measured
185 ± 9.6 nM			Cc1ccc(C(CS(=O)(=O)c2ccccc2)=NNC2=NC(=O)C(=NNc3ccc(Cl)cc3)S2)cc1 [Compound 11b, 2-[N′-(2-Benzenesulfonyl-1-p-tolyl-ethylidene)-hydrazino]-5-[(4-chloro-phenyl)-hydrazono]-thiazol-4-one]			
84.9 ± 4.4 nM	approximately four	361 ± 19.4 nM	Cc1ccc(C(CS(=O)(=O)c2ccccc2)=NNC2=NC(=O)C(=NNc3ccccc3)S2)cc1 [Compound 11a, 2-[N′-(2-Benzenesulfonyl-1-p-tolyl-ethylidene)-hydrazino]-5-(phenyl-hydrazono)-thiazol-4-one]	430 ± 20 nM	three to five	
95.4 ± 5 nM		229 ± 12.3 nM	Cc1ccc(C(CS(=O)(=O)c2ccccc2)=NNC2=NC(=O)C(=NNc3ccc([N+](=O)[O-])cc3)S2)cc1 [Compound 11c, 2-[N′-(2-Benzenesulfonyl-1-p-tolyl-ethylidene)-hydrazino]-5-[(4-nitro-phenyl)-hydrazono]-thiazol-4-one]	22300 ± 1140 nM	11 fold	
206 ± 11 nM			Cc1ccc(C(CS(=O)(=O)c2ccccc2)=NN=C2N=C(c3ccc(C)cc3)CS2)cc1 [Compound 13b, N-(2-Benzenesulfonyl-1-p-tolyl-ethylidene)-N′-(4-p-tolyl-5H-thiazol-2-ylidene)-hydrazine]			
23.1 ± 1.2 nM	approximately four	97.9 ± 5.2 nM	Cc1ccc(C(CS(=O)(=O)c2ccccc2)=NN=C2N=C(c3ccc(Br)cc3)CS2)cc1 [Compound 13a, N-(2-Benzenesulfonyl-1-p-tolyl-ethylidene)-N′-[4-(4-bromo-phenyl)-5H-thiazol-2-ylidene]-hydrazine]	50200 ± 2560 nM	three to five	

The next lines start with the compound.

SMILES	IC50 (B-RAF(V600E))	selectivity for B-RAFV600E kinase over B-RAF wild-type kinase (B-RAF(V600E))	IC50 (B-RAF (wild-type))	IC50 (Sk-mel-23 melanoma cells)	potency against WM266.4 melanoma cells relative to dabrafenib (WM266.4 melanoma cells)	also measured
Cc1ccc(C(CS(=O)(=O)c2ccccc2)=NNc2nc(C)c(N=Nc3ccccc3)s2)cc1 [Compound 7a, N-(2-Benzenesulfonyl-1-p-tolyl-ethylidene)-N′-(4-methyl-5-phenylazo-thiazol-2-yl)-hydrazine]	199 ± 10 nM					
Cc1ccc(C(CS(=O)(=O)c2ccccc2)=NNc2nc(-c3ccc(OCCCCOc4ccc(-c5csc(NN=C(CS(=O)(=O)c6ccccc6)c6ccc(C)cc6)n5)cc4)cc3)cs2)cc1 [Compound 15, 1,1′-[1,4-Butanediylbis(oxy)]bis[4-(2-{[2-(benzenesulfonyl)-1-(p-tolyl)ethylidene]-hydrazino}thiazol-4-yl)benzene]]	51.9 ± 2.7 nM	5 fold	251 ± 13.5 nM	17600 ± 890 nM		cytotoxic potency toward WM266.4 rather than Sk-mel-23 melanoma cells (WM266.4 melanoma cells; WM266.4 (B-RAFV600E-mutated) versus Sk-mel-23 (B-RAF wild type)): equal potency
NC(=S)NN=C(CS(=O)(=O)c1ccccc1)c1ccc(F)cc1 [Compound 17, 2-Benzenesulfonyl-1-(4-fluorophenyl)-ethanone thiosemicarbazone]	68.2 ± 3.5 nM		153 ± 8.2 nM	12400 ± 630 nM	11 fold	activity toward B-rafV600E as share of the activity of dabrafenib (B-RAF(V600E); relative to dabrafenib): 70%
Cc1ccc(C(CS(=O)(=O)c2ccccc2)=NNc2nc(C)c(N=Nc3cccc(C)c3)s2)cc1 [Compound 7b, N-(2-Benzenesulfonyl-1-p-tolyl-ethylidene)-N′-(4-methyl-5-m-tolylazo-thiazol-2-yl)-hydrazine]	36.3 ± 1.9 nM	approximately four	124 ± 6.6 nM	7870 ± 400 nM	three to five	pERK 1/2 [1]: 1.339 ± 0.035 ng mL^−1
CC(C)(C)c1nc(-c2cccc(NS(=O)(=O)c3c(F)cccc3F)c2F)c(-c2ccnc(N)n2)s1 [Dabrafenib, dabrafenib]				9030 ± 460 nM		pERK 1/2 [1]: 0.769 ± 0.018 ng mL^−1; % inhibition of pERK 1/2 ([1]; WM266.4 cells, compared with the control cancer cells): 71.9%
Cc1ccc(C(CS(=O)(=O)c2ccccc2)=NNC(N)=S)cc1 [Compound 3, 2-Benzenesulfonyl-1-p-tolyl-ethanone thiosemicarbazone]	115 ± 6 nM					
Cc1ccc(N=Nc2sc(NN=C(CS(=O)(=O)c3ccccc3)c3ccc(C)cc3)nc2C)cc1 [Compound 7c, N-(2-Benzenesulfonyl-1-p-tolyl-ethylidene)-N′-(4-methyl-5-p-tolylazo-thiazol-2-yl)-hydrazine]	108 ± 5.6 nM					
COc1ccc(-c2csc(NN=C(CS(=O)(=O)c3ccccc3)c3ccc(F)cc3)n2)cc1 [Compound 19, N-[2-Benzenesulfonyl-1-(4-fluorophenyl)-ethylidene]-N′-[4-(4-methoxyphenyl)thiazol-2-yl]-hydrazine]	116 ± 8 nM					

From article PMC9513682 (RSC Advances, 2022)
